Source: ChEMBL document CHEMBL1122031, “(+/-)-4-Aryl-4,5-dihydro-3H-1,3-benzodiazepines. 2. Nuclear-substituted analogues of (+/-)-4,5-dihydro-2,3-dimethyl-4-phenyl-3H-1,3-benzodiazepine and (+/-)-4,5-dihydro-2-ethyl-3-methyl-4-phenyl-3H-1,3-benzodiazepine as potential antidepressant agents” (1982)

Columns and labels:
Format in all cases: functional
Rattus norvegicus = experiment: Compound, administered intraperitoneally and was evaluated for potentiation of the 5-hydroxytryptophan-induced behavioral syndrome in pargyline pretreated rats; conditions: ip
Mus musculus [1] = experiment: Inhibition of tetrabenazine-induced ptosis (TBZ) in mice by peroral administration; conditions: po
Outline: (§1)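 Mice dosed with the compound and scored for prevention of tetrabenazine-induced ptosis. ED₅₀ was derived by linear regression analysis and reported with 95% confidence limits.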

Mus musculus [2] = species: Mus musculus; experiment: Inhibition of pentylenetetrazole (PTZ)-induced lethality in mice
Mus musculus [3] = species: Mus musculus; experiment: Evaluated for prevention of amphetamine aggregation toxicity in mice,
Mus musculus [4] = experiment: Compound, administered perorally and was evaluated for prevention of amphetamine aggregation toxicity in mice; conditions: po
Mus musculus [5] = experiment: Compound, administered intraperitoneally and was evaluated for inhibition of pentylenetetrazole (PTZ)-induced lethality in mice; conditions: ip
Mus musculus [6] = experiment: Evaluated for antidepressant activity by inhibition of tetrabenazine-induced ptosis (TBZ) in mice by ip administration; outline: as §1

SMILES: CCC1=Nc2ccccc2CC(c2ccccc2)N1C (centres undefined)
- ED50 (Rattus norvegicus): > 10 mg/kg
- ED50 (Mus musculus [1]): 1.6 mg/kg
- ED50 (Mus musculus [2]; Mus musculus, read-out: ED50): > 40 mg/kg
- ED50 (Mus musculus [3]): > 20 mg/kg

SMILES: COc1ccc(C2Cc3ccccc3N=C(C)N2C)cc1 (centres undefined)
- ED50 (Mus musculus [1]): 19.8 mg/kg
- ED50 (Mus musculus [4]): > 20 mg/kg
- ED50 (Mus musculus [5]): > 40 mg/kg

SMILES: CC1=Nc2ccccc2CC(c2ccccc2Cl)N1C (centres undefined)
- ED50 (Mus musculus [6]): > 5 mg/kg
- ED50 (Mus musculus [2]; Mus musculus, read-out: ED50): > 40 mg/kg
- ED50 (Mus musculus [3]): > 20 mg/kg

SMILES: CC1=Nc2ccccc2CC(c2ccccc2C)N1C (centres undefined)
- ED50 (Mus musculus [1]): 5.5 mg/kg
- ED50 (Mus musculus [2]; Mus musculus, read-out: ED50): > 40 mg/kg
- ED50 (Mus musculus [3]): > 20 mg/kg

SMILES: CCC1=Nc2ccc(Cl)cc2CC(c2ccccc2)N1C (centres undefined)
- ED50 (Mus musculus [6]): ~20 mg/kg
- ED50 (Mus musculus [2]): >40 mg/kg
- ED50 (Mus musculus [2]; Mus musculus, read-out: ED50): > 20 mg/kg

SMILES: CCC1=Nc2ccc(Cl)cc2CC(c2ccccc2F)N1C (centres undefined)
- ED50 (Mus musculus [6]): > 20 mg/kg
- ED50 (Mus musculus [2]): >20 mg/kg
- ED50 (Mus musculus [2]; Mus musculus, read-out: ED50): > 40 mg/kg

SMILES: CC1=Nc2ccccc2CC(c2ccc(Cl)cc2)N1C (centres undefined)
- ED50 (Rattus norvegicus): > 10 mg/kg
- ED50 (Mus musculus [1]): 0.52 mg/kg
- ED50 (Mus musculus [2]; Mus musculus, read-out: ED50): > 40 mg/kg
- ED50 (Mus musculus [3]): > 20 mg/kg

SMILES: CCC1=Nc2ccccc2CC(c2ccc(F)cc2)N1C (centres undefined)
- ED50 (Mus musculus [1]): 8.4 mg/kg

SMILES: CC1=Nc2ccc(Cl)cc2CC(c2ccccc2)N1C (centres undefined)
- ED50 (Mus musculus [6]): ≥ 20 mg/kg
- ED50 (Mus musculus [2]; Mus musculus, read-out: ED50): > 40 mg/kg
- ED50 (Mus musculus [3]): > 20 mg/kg

SMILES: CC1=Nc2ccc(Cl)cc2CC(c2ccccc2F)N1C (centres undefined)
- ED50 (Mus musculus [6]): > 20 mg/kg
- ED50 (Mus musculus [2]; Mus musculus, read-out: ED50): > 40 mg/kg
- ED50 (Mus musculus [3]): > 20 mg/kg

SMILES: CCC1=Nc2ccccc2CC(c2ccc(OC)c(OC)c2)N1C (centres undefined)
- ED50 (Mus musculus [6]): 8.2 mg/kg
- ED50 (Mus musculus [4]): > 20 mg/kg
- ED50 (Mus musculus [5]): > 40 mg/kg

SMILES: COc1ccc(C2Cc3ccccc3N=C(C)N2C)cc1OC (centres undefined)
- ED50 (Mus musculus [1]): 5 mg/kg
- ED50 (Mus musculus [4]): > 20 mg/kg
- ED50 (Mus musculus [5]): > 40 mg/kg

SMILES: CCC1=Nc2ccccc2CC(c2ccccc2F)N1C (centres undefined)
- ED50 (Mus musculus [1]): 7 mg/kg
- ED50 (Mus musculus [2]; Mus musculus, read-out: ED50): > 40 mg/kg
- ED50 (Mus musculus [3]): > 20 mg/kg

SMILES: CC1=Nc2ccccc2CC(c2ccc(F)cc2)N1C (centres undefined)
- ED50 (Rattus norvegicus): > 10 mg/kg
- ED50 (Mus musculus [1]): 3.6 mg/kg
- ED50 (Mus musculus [2]; Mus musculus, read-out: ED50): > 40 mg/kg
- ED50 (Mus musculus [3]): > 20 mg/kg

SMILES: CCC1=Nc2ccccc2CC(c2ccc(OC)cc2)N1C (centres undefined)
- ED50 (Mus musculus [1]): 2.8 mg/kg
- ED50 (Mus musculus [4]): > 20 mg/kg
- ED50 (Mus musculus [5]): > 40 mg/kg

SMILES: CCC1=Nc2ccccc2CC(c2ccccc2Cl)N1C (centres undefined)
- ED50 (Mus musculus [1]): 4.1 mg/kg

SMILES: CCC1=Nc2ccccc2CC(c2ccc(Cl)cc2)N1C (centres undefined)
- ED50 (Mus musculus [6]): < 5 mg/kg
- ED50 (Mus musculus [2]; Mus musculus, read-out: ED50): > 20 mg/kg

SMILES: CC1=Nc2ccccc2CC(c2ccc(C)cc2)N1C (centres undefined)
- ED50 (Rattus norvegicus): > 10 mg/kg
- ED50 (Mus musculus [1]): 5.2 mg/kg
- ED50 (Mus musculus [2]; Mus musculus, read-out: ED50): > 40 mg/kg
- ED50 (Mus musculus [3]): > 20 mg/kg

SMILES: CCC1=Nc2ccccc2CC(c2ccccc2C)N1C (centres undefined)
- ED50 (Mus musculus [1]): 3.1 mg/kg
- ED50 (Mus musculus [2]): >20 mg/kg
- ED50 (Mus musculus [2]; Mus musculus, read-out: ED50): > 40 mg/kg

SMILES: CC1=Nc2ccccc2CC(c2ccccc2F)N1C (centres undefined)
- ED50 (Rattus norvegicus): > 10 mg/kg
- ED50 (Mus musculus [1]): 7.6 mg/kg
- ED50 (Mus musculus [2]; Mus musculus, read-out: ED50): > 40 mg/kg
- ED50 (Mus musculus [3]): > 20 mg/kg

SMILES: CCC1=Nc2ccccc2CC(c2ccc(C)cc2)N1C (centres undefined)
- ED50 (Rattus norvegicus): > 10 mg/kg
- ED50 (Mus musculus [1]): 6.1 mg/kg
- ED50 (Mus musculus [2]; Mus musculus, read-out: ED50): > 40 mg/kg
- ED50 (Mus musculus [3]): > 20 mg/kg

SMILES: CN(C)CCC=C1c2ccccc2CCc2ccccc21 [AMITRIPTYLINE]
- ED50 (Mus musculus [1]): 1.9 mg/kg

SMILES: CC1=Nc2ccccc2CC(c2ccccc2)N1C (centres undefined) [DAZEPINIL]
- ED50 (Rattus norvegicus): > 10 mg/kg
- ED50 (Mus musculus [1]): 2.1 mg/kg
- ED50 (Mus musculus [2]; Mus musculus, read-out: ED50): > 40 mg/kg
- ED50 (Mus musculus [3]): > 20 mg/kg
